Experimental data taken from ChEMBL document CHEMBL3877256, “Design, synthesis and evaluation of novel 2-amino-3-(naphth-2-yl)propanoic acid derivatives as potent inhibitors of platelet aggregation” (Eur J Med Chem, 2017).

Columns and labels:
[1] = biological target: T1, Integrin alpha-IIb/beta-3 (Homo sapiens, UniProt P05106+P08514); assay: Antagonist activity at GP2b/GP3a receptor in human platelet rich plasma assessed as inhibition of ADP-induced platelet aggregation at 50 uM preincubated for 1 min followed by ADP addition by aggregometric method relative to control
Outline: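 Human PRP from apheresis platelets, PPP from centrifugation at 3000r/min for 10 min used as reference. Compound in saline or 0.2% aqueous DMSO added to PRP, incubated 1 min, then ADP 20 μM (per table footnotes; methods list 10 μM) added. Light transmission aggregometry at 37°C, maximal aggregation vs PPP. Inhibition relative to control aggregation ratio. IC50 from at least four concentrations.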

[2] = biological target: T1, Integrin alpha-IIb/beta-3; assay: Displacement of fibrinogen from human platelet GP2b/GP3a receptor after 2 hrs by ELISA
Outline: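 Plates coated overnight at 4°C with fibrinogen 10 µg/ml in 0.1 M carbonate pH 9.5, blocked with 1% BSA. Purified human platelet GPIIb/IIIa (20 µg/ml) added with samples for 2 h in Tris/NaCl/CaCl2/Tween buffer pH 7.5. Bound receptor detected with anti-β3 antibody (1 h, 37°C) and alkaline phosphatase conjugate with pNPP, A405. BSA-only wells subtracted. Triplicate.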

Mus musculus [3] = assay: Toxicity in ICR mouse assessed as bleeding time at 15 mg/kg, iv administered 30 mins prior to test by tail transection method; type: organism-based; conditions: in vivo, 0.5 h
Outline: (§1)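 ICR mice dosed 30 min before test, saline as control. Anesthetized with 5% chloral hydrate i.p., kept at 37°C on a heating pad. 3-mm tail tip cut off and tail immersed in 37°C saline. Time until bleeding stopped for more than 5 s recorded, accumulated within 20 min. n=6.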

Mus musculus [4] = assay: Toxicity in ICR mouse assessed as bleeding time at 3 mg/kg, iv administered 30 mins prior to test by tail transection method; type: organism-based; conditions: in vivo, 0.5 h; outline: as §1
Rattus norvegicus [5] = assay: Anti-thrombotic activity in Sprague-Dawley rat arterio-venous shunt thrombosis model assessed as reduction in thrombus weight at 10 mg/kg, iv pretreated for 15 mins followed by arteriovenous shunt thrombosis induction measured after 20 mins relative to control; type: functional; design: scale not given: the % may be the effect or the level left
Outline: (§2)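 SD rats of both sexes, 180~220 g, dosed by tail vein injection. After 15 min, anesthetized with 10% chloral hydrate (3 ml/kg i.p.). Shunt catheter placed between left jugular vein and right common carotid artery, opened 20 min. Thrombus dried at 60°C for 20 min and weighed without the thread. n=6.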

Mus musculus [6] = assay: Toxicity in ICR mouse assessed as bleeding time at 30 mg/kg, iv administered 30 mins prior to test by tail transection method; type: organism-based; conditions: in vivo, 0.5 h; outline: as §1
Rattus norvegicus [7] = assay: Anti-thrombotic activity in iv dosed Sprague-Dawley rat arterio-venous shunt thrombosis model assessed as reduction in thrombus weight pretreated for 15 mins followed by arteriovenous shunt thrombosis induction measured after 20 mins; type: functional, organism-based; outline: as §2

Row | inhibition [1] [%] | Structure (SMILES) | other results
1 | 62.9 | N=C(N)c1ccc(COc2ccc3cc(CC(NS(=O)(=O)c4ccc([N+](=O)[O-])cc4)C(=O)O)ccc3c2)cc1 (racemic) | –
2 | > 99.5 | CCCCS(=O)(=O)NC(Cc1ccc2cc(OCc3ccc(C(=N)N)cc3)ccc2c1)C(=O)O (racemic) | –
3 | < 5 | O=C(O)C(Cc1ccc2cc(OCCCC3CCNCC3)ccc2c1)NS(=O)(=O)c1ccc(Br)cc1 (racemic) | –
4 | 50.2 | N=C(N)c1ccc(COc2ccc3cc(CC(NS(=O)(=O)c4ccc(Br)cc4)C(=O)O)ccc3c2)cc1 (racemic) | –
5 | > 99.5 | CCCC(=O)NC(Cc1ccc2cc(OCc3ccc(C(=N)N)cc3)ccc2c1)C(=O)O (racemic) | –
6 | – | Cl.O=C(O)C(Cc1ccc2cc(OCCCN3CCNCC3)ccc2c1)NS(=O)(=O)c1ccccc1 (racemic) | IC50 [2]: 80 nM; inhibition [2]: Dose-dependent effect; Time (Mus musculus [3]): 8.63 min; Time (Mus musculus [4]): 6.72 min; Activity (Rattus norvegicus [5]): 40%; Time (Mus musculus [6]): 9.28 min; Activity (Rattus norvegicus [7]): Dose-dependent effect
7 | < 5 | O=C(O)C(Cc1ccc2cc(OCCC3CCNCC3)ccc2c1)NS(=O)(=O)c1ccc(Br)cc1 (racemic) | –
8 | > 99.5 | Cc1ccc(S(=O)(=O)NC(Cc2ccc3cc(OCc4ccc(C(=N)N)cc4)ccc3c2)C(=O)O)cc1 (racemic) | –
9 | 49.7 | N=C(N)c1ccc(COc2ccc3cc(CC(NC(=O)c4cccc(F)c4)C(=O)O)ccc3c2)cc1 (racemic) | –
10 | > 99.5 | N=C(N)c1ccc(COc2ccc3cc(CC(NS(=O)(=O)c4ccccc4)C(=O)O)ccc3c2)cc1 (racemic) | IC50 [2]: 1330 nM; inhibition [2]: Dose-dependent effect
11 | 23.3 | N=C(N)c1ccc(COc2ccc3cc(CC(NC(=O)c4ccc(F)cc4)C(=O)O)ccc3c2)cc1 (racemic) | –
12 | 38.1 | O=C(O)C(Cc1c[nH]c2ccc(OCCCCC3CCNCC3)cc12)NS(=O)(=O)c1ccc(Br)cc1 (stereo not drawn) | –
13 | < 5 | O=C(O)C(Cc1ccc2cc(OCC3CCNCC3)ccc2c1)NS(=O)(=O)c1ccc(Br)cc1 (racemic) | –
14 | 32.4 | COc1ccc(C(=O)NC(Cc2ccc3cc(OCc4ccc(C(=N)N)cc4)ccc3c2)C(=O)O)cc1 (racemic) | –
15 | 21.5 | COc1ccc(S(=O)(=O)NC(Cc2ccc3cc(OCc4ccc(C(=N)N)cc4)ccc3c2)C(=O)O)cc1 (racemic) | –
16 | 91.2 | O=C(O)C(Cc1ccc2cc(OCCCCN3CCNCC3)ccc2c1)NS(=O)(=O)c1ccc(Br)cc1 (racemic) | –
17 | 49.4 | N=C(N)c1ccc(COc2ccc3cc(CC(NC(=O)c4ccccc4)C(=O)O)ccc3c2)cc1 (racemic) | –
18 | 97.3 | O=C(O)C(Cc1ccc2cc(OCCN3CCNCC3)ccc2c1)NS(=O)(=O)c1ccc(Br)cc1 (racemic) | –
19 | > 99.5 | N=C(N)c1ccc(COc2ccc3cc(CC(NC(=O)c4ccc([N+](=O)[O-])cc4)C(=O)O)ccc3c2)cc1 (racemic) | –
20 | 99.1 | O=C(O)C(Cc1ccc2cc(OCCCN3CCNCC3)ccc2c1)NS(=O)(=O)c1ccc(Br)cc1 (racemic) | –
